In brackets after ≈: the same amount, converted by molar mass.
Tests used:
Staphylococcus aureus [1] = experiment: Antibacterial activity against Staphylococcus aureus ATCC 25923 assessed as inhibition of visible bacterial growth incubated for 18 to 20 hrs by CLSI method; type: functional; conditions: time 18-20 hrs
Outline: (§1)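 CLSI broth microdilution. Strains grown aerobically overnight on tryptic soy agar at 37 °C, adjusted to 0.5 McFarland and diluted in cation-adjusted Mueller–Hinton broth to about 5×10^5 CFU/mL. Compounds and control drugs serially diluted across the plate. Incubated aerobically at 37 °C for 18-20 h. MIC is the lowest concentration with no visible growth.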

Staphylococcus aureus [2] = experiment: Antibacterial activity against methicillin-resistant Staphylococcus aureus ATCC 33592 assessed as inhibition of visible bacterial growth incubated for 18 to 20 hrs by CLSI method; type: functional; conditions: time 18-20 hrs; outline: as §1
Staphylococcus aureus [3] = experiment: Antibacterial activity against methicillin-sensitive Staphylococcus aureus ATCC 6538 assessed as inhibition of visible bacterial growth incubated for 18 to 20 hrs by CLSI method; type: functional; conditions: time 18-20 hrs; outline: as §1
Staphylococcus aureus [4] = experiment: Antibacterial activity against methicillin-resistant Staphylococcus aureus NRS382 assessed as inhibition of visible bacterial growth incubated for 18 to 20 hrs by CLSI method; type: functional; conditions: time 18-20 hrs; outline: as §1
Staphylococcus aureus [5] = experiment: Antibacterial activity against methicillin-resistant Staphylococcus aureus NRS387 assessed as inhibition of visible bacterial growth incubated for 18 to 20 hrs by CLSI method; type: functional; conditions: time 18-20 hrs; outline: as §1
[6] = tested on: Staphylococcus epidermidis; experiment: Antibacterial activity against Staphylococcus epidermidis NRS101 assessed as inhibition of visible bacterial growth incubated for 18 to 20 hrs by CLSI method; type: functional; conditions: time 18-20 hrs
Outline: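 Broth microdilution per CLSI. Strains grown aerobically overnight on TSA at 37 °C, suspended to 0.5 McFarland, diluted in CAMHB to about 5×10^5 CFU/mL. Agents serially diluted across plate; aerobic incubation 37 °C for 18-20 h. MIC = lowest concentration completely preventing visible growth.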

Enterococcus faecalis = experiment: Antibacterial activity against vancomycin- resistant Enterococcus faecalis ATCC 51299 assessed as inhibition of visible bacterial growth incubated for 18 to 20 hrs by CLSI method; type: functional; conditions: time 18-20 hrs; outline: as §1
Staphylococcus aureus [7] = experiment: Synergistic antibacterial activity against methicillin-resistant Staphylococcus aureus ATCC 33592 assessed as fractional inhibitory concentration index in presence of linezolid by checkerboard assay; type: functional
Staphylococcus aureus [8] = experiment: Synergistic antibacterial activity against methicillin-resistant Staphylococcus aureus ATCC 33592 assessed as fractional inhibitory concentration index in presence of daptomycin by checkerboard assay; type: functional
[9] = Hemolytic activity in human RBC at 64 ug/ml incubated for 60 mins relative to control; type: ADME, cell-based, Erythrocyte; conditions: red blood cells (erythrocytes), at 64 µg/mL, read-out: Activity
Outline: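 Single-donor human erythrocytes as a 5% v/v suspension in PBS. Compounds serially diluted in PBS, in triplicate, and incubated with RBCs at 37 °C for 60 min. PBS served as the negative control and Triton-X as the positive control. Samples spun at 4,000 rpm for 5 min and supernatant absorbance read at 540 nm. Percent hemolysis = 100×(sample−negative)/(positive−negative).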

Staphylococcus aureus [10] = experiment: Antibacterial activity against methicillin-resistant Staphylococcus aureus USA400 infected in mouse J774 cells assessed as log reduction in intracellular growth at 8 ug/ml incubated for 18 to 22 hrs; type: functional; conditions: dose 8 µg/ml; time 18-22 hrs
Outline: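 J774 murine macrophages grown in DMEM with 10% FBS at 37 °C, 5% CO2. Cells infected with MRSA USA400 at MOI about 10:1 for 1 h, then washed with gentamicin to remove extracellular bacteria. Agents added at 8 or 16 μg/mL in triplicate, with DMSO vehicle control, for 24 h. Cells lysed with 0.1% Triton-X, lysates plated on tryptic soy agar, and CFU counted after 18-22 h at 37 °C. Analysed by two-way ANOVA with Dunnett's test.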

## O=C(Nc1nnc(-c2cccs2)o1)c1ccc(S(=O)(=O)C(F)(F)F)cc1
Staphylococcus aureus [1]
  MIC: 0.5 µg/mL (≈ 1.24 µM)
Staphylococcus aureus [2]
  MIC: 0.5 µg/mL (≈ 1.24 µM)
Staphylococcus aureus [3]
  MIC: 8 µg/mL (≈ 19.8 µM)
Staphylococcus aureus [4]
  MIC: 8 µg/mL (≈ 19.8 µM)
Staphylococcus aureus [5]
  MIC: 4 µg/mL (≈ 9.92 µM)
[6]
  MIC: 4 µg/mL (≈ 9.92 µM)
Enterococcus faecalis
  MIC: 4 µg/mL (≈ 9.92 µM)
Staphylococcus aureus [7]
  fractional inhibitory concentration index (FICI): 1.03
Staphylococcus aureus [8]
  fractional inhibitory concentration index (FICI): 0.63
[9]
  hemolysis at 1 h, 64 ug/ml: 35%
Staphylococcus aureus [10]
  Activity: 0.5 log10CFU/ml
